ROMK mod: modulators of human ROMK potassium channel; Tet-inducible ROMK, thallium flux fluorescence; actives lie on both sides; 130,000 tested, 2% active; P48048; B-score at 10 µM;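 active = signal ratio slope over the read window, or its plate-corrected B-score, at least 3 SD from the plate mean, either direction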;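 also: B-score of the F/F0 ratio slope over 7 to 12 s after thallium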
Target sequence (P48048 whole entry, looked up): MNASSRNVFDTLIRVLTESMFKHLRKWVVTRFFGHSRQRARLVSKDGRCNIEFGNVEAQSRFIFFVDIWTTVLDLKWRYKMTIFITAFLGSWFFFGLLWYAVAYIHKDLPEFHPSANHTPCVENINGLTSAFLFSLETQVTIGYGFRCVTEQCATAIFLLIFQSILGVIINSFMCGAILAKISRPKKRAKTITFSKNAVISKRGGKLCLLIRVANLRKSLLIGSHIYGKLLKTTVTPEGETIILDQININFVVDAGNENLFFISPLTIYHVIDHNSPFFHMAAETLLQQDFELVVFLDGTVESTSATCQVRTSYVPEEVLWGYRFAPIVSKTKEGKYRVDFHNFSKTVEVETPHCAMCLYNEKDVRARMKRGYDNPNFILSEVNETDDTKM
Biofilm kill mix: mixture kills Candida albicans biofilm cells; 120,000 tested, 0.02% active; C. albicans biofilm persisters + clotrimazole, fluorescence viability; primary screen in compound mixtures of four per well; inhibition, % at 7.6 µM; AID 1242;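 active = inhibition above 30.3% in the primary screen of four-compound pools, then above 30% when the compound was retested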;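 also: compounds exposed to preformed 24 h biofilms for 48 h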
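Incubation: 24 h biofilm formation, then 48 h compound exposure, 37 °C | Material: C. albicans biofilms | Buffer or medium: RPMI/MOPS medium, pH 7.0 | Measured by: 2-h Alamar Blue fluorescence, 535/590 nm excitation/emission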
ROMK hit retest: confirmation of human ROMK potassium channel modulators. shares compounds with ROMK mod. ROMK thallium flux, fluorescence ratio; hits give low values. normalized thallium flux (F/F0 slope) at 10 µM. 3,000 tested, 54% active. AID 1917;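 active = Flux at 10 µM at least 3 SD below or above vehicle control mean in one or both replicates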
Hits are given with their value. This is one part of a sample in which hits are shown more often than they occur.

Screening COc1cccc(NC(=S)N(CCCN2CCC(C)CC2)Cc2cccs2)c1 returned ROMK mod -3.45, Biofilm kill mix inactive and ROMK hit retest 0.0607.
Screening Cc1c(NC(=O)CSc2ccc(Cl)cc2)c(=O)n(-c2ccccc2)n1C returned ROMK mod inactive and Biofilm kill mix inactive.
CN(C)c1cccc(NC(=O)c2ccco2)c1 was read as ROMK mod 2.6, Biofilm kill mix inactive and ROMK hit retest inactive.
For Cc1sc2ncnc(N3CCN(c4ncccn4)CC3)c2c1C the results were ROMK mod inactive.
O=C(Nc1ccccc1-c1ccccc1)NC1CC2CCCC(C1)N2CCc1ccccc1 (stereo unspecified) was read as ROMK mod -3.1, Biofilm kill mix inactive and ROMK hit retest 0.058.
For Cc1cccc(N2C(=O)CC(N3CCN(Cc4ccc(Cl)cc4)CC3)C2=O)c1 (stereo unspecified) the results were ROMK mod inactive and ROMK hit retest inconclusive.
COc1ccc(N2CCN(C(=O)c3ccc(N(C)S(=O)(=O)c4ccc(OC)cc4)cc3)CC2)cc1 was read as ROMK mod -14, Biofilm kill mix inactive and ROMK hit retest inconclusive.
For Cc1sc(NC(=O)CSc2nnc(COc3ccc(Cl)cc3)n2C)c(C#N)c1C the results were ROMK mod inactive.
O=C(CCN1C(=O)c2ccccc2C1=O)Nc1cccc(S(=O)(=O)NC2=NCCC2)c1 was read as ROMK mod inactive and Biofilm kill mix inactive.
For N=C1/C(=C\c2ccc(OC(=O)c3ccco3)cc2)C(=O)N=C2SC=NN12 the results were ROMK mod inactive and Biofilm kill mix inactive.
`CCC1CCC2(CC1)NC(=O)N(CC(=O)Nc1cc(C)on1)C2=O` (stereo unspecified) gave ROMK mod inactive and Biofilm kill mix inactive.
Screening COc1cc(Cl)c(C)cc1NC(=O)Cc1ccc(OC)c(OC)c1 returned ROMK mod inactive and Biofilm kill mix inactive.
For N#Cc1cccc(C(c2nnnn2C2CCCC2)N2CCC(Cc3ccccc3)CC2)c1 (stereo unspecified) the results were ROMK mod inactive and Biofilm kill mix inactive.
`O=C(C1CCN(S(=O)(=O)c2ccccc2)CC1)N1CCOCC1` gave ROMK mod inactive.
`O=C1N(CC(=O)N2CCc3ccccc32)CCN1Cc1ccc(Cl)cc1` gave ROMK mod inactive.
Clc1ccccc1-c1ncnc2ccc(Br)cc12 was read as ROMK mod inactive and Biofilm kill mix inactive.
For CCCCCCNC(=O)N[C@H](C(=O)NCCC[C@H]1CN2C(=NC[C@H]2C)N1CCC(c1ccccc1)c1ccccc1)C(C)O (stereo partly specified) the results were Biofilm kill mix inactive and ROMK hit retest 0.061.
For O=C(c1cccc(Cl)c1)N1CCC(=O)N(C(COCc2cccc(Cl)c2)Cc2ccccc2)CC1 (stereo unspecified) the results were ROMK mod inactive and Biofilm kill mix inactive.
`O=C1N=C(N2CCOCC2)S/C1=C\c1ccc(-c2ccccc2Cl)o1` gave Biofilm kill mix inactive and ROMK hit retest 0.052.
`Cc1cc(=O)n2ccccc2c1C#N` gave ROMK mod inactive.
`CC1CC(C)CN(CCCNC(=O)Cn2ncn3cccc3c2=O)C1` (stereo unspecified) gave ROMK mod inactive.
`O=C(c1ccc(CNc2c(N3CCCC3)c(=O)c2=O)cc1)N1CCN(C2CCCCC2)CC1` gave ROMK mod 3.74, Biofilm kill mix inactive and ROMK hit retest inactive.
Screening O=C(c1ccc(C(F)(F)F)cc1)N1CCC(=O)N(C(COCc2ccc(C(F)(F)F)cc2)Cc2ccccc2)CC1 (stereo unspecified) returned ROMK mod -4.1, Biofilm kill mix inactive and ROMK hit retest 0.066.
Screening O=S(=O)(/C(=C/c1ccc(C(F)(F)F)cc1)c1nc2ccccc2[nH]1)c1ccccc1 returned ROMK mod -4.27, Biofilm kill mix inactive and ROMK hit retest 0.0514.
CN(c1ccc(C(=O)N2CCN(Cc3ccc4c(c3)OCO4)CC2)cc1)S(=O)(=O)c1ccccc1 was read as ROMK mod inactive.
Screening CCOc1ccccc1-c1cc(-c2ccccc2)nc2c1c(=O)n(C)c(=O)n2C returned ROMK mod inactive.
`COc1ccc2c(c1)c1nc3ccccc3nc1n2CCCN1C(=O)c2ccccc2C1=O` gave Biofilm kill mix inactive.
Cc1c(N2C(=O)/C(=C/C3CC=CCC3)SC2=S)c(=O)n(-c2ccccc2)n1C (stereo unspecified) was read as Biofilm kill mix inactive.
For COC(=O)Cc1c(O)ccn(CCc2ccccc2)c1=O the results were ROMK mod inactive and Biofilm kill mix inactive.
For CCN(CC)CCNC(=O)CNC(=S)N(CCCN1CCOCC1)Cc1cccs1 the results were ROMK mod inactive and Biofilm kill mix inactive.
For Cc1cc(O)c(N)c(C)c1Cl the results were Biofilm kill mix inactive.
For O=C(Cc1ccccc1)Nc1ccc(F)cc1 the results were ROMK mod inactive and Biofilm kill mix inactive.
Screening COC(=O)/C=c1/s/c(=C(/C#N)C(=O)N2CCOCC2)n(-c2ccccc2)c1=O returned ROMK mod inactive.
O=C1/C(=C\c2cccs2)SC(=S)N1C1CCS(=O)(=O)C1 (stereo unspecified) was read as ROMK mod inactive and Biofilm kill mix inactive.
For Cc1cc(C)c(C)c(S(=O)(=O)Nc2ccc(C(N)=O)cc2)c1C the results were ROMK mod inactive and Biofilm kill mix inactive.
CC(C)CCNC(=O)c1csc2c1CCCCC2 was read as ROMK mod inactive and Biofilm kill mix inactive.
For CCS(=O)(=O)Nc1ccc(NC(C)=O)cc1 the results were ROMK mod inactive.
For Clc1ccc(-c2c[n+](Cc3ccc(Br)cc3)c3n2CCCCC3)cc1 the results were ROMK mod -4.2, Biofilm kill mix inactive and ROMK hit retest inactive.
For COc1ccc(OC)c(C2=NOC(C(=O)NCc3ccco3)C2)c1 (stereo unspecified) the results were ROMK mod 3.47 and ROMK hit retest inactive.
For O=C(COC(=O)/C=C/c1ccc([N+](=O)[O-])cc1)NCc1ccc2c(c1)OCO2 the results were Biofilm kill mix inactive and ROMK hit retest inactive.
Clc1ccc(C[n+]2cc(-c3ccccc3)n3c2CCCCC3)c(Cl)c1 was read as Biofilm kill mix inactive.
Screening COc1cccc(/C=N/N2CCOCC2)c1O returned Biofilm kill mix inactive.
For Fc1ccc(/C=N/Nc2nnnn2-c2ccccc2)cc1 the results were ROMK mod inactive and Biofilm kill mix inactive.
`COC(=O)CCS(=O)(=O)c1ccc(NC(C)=O)cc1` gave ROMK mod inactive.
For Cc1ccc(-c2c[n+](CC(=O)Nc3nc(-c4ccccc4)cs3)c3n2CCC3)cc1 the results were ROMK mod -4.6, Biofilm kill mix inactive and ROMK hit retest 0.06.
`CCOC(=O)c1c(C)n(-c2ccc(C)cc2)c2ccc(OCC(O)CNCCCO)cc12` (stereo unspecified) gave ROMK mod -3.6, Biofilm kill mix inactive and ROMK hit retest 0.053.
CC1(C)Oc2ccccc2OC1(O)c1ccc2ccccc2n1 (stereo unspecified) was read as Biofilm kill mix inactive and ROMK hit retest 0.064.
COc1cc(OC)cc(-c2nnc(Nc3nc4c(F)cccc4s3)o2)c1 was read as ROMK mod inactive.
Screening N#C/C(=C/c1ccc([N+](=O)[O-])cc1)C(N)=O returned ROMK mod -3.7, Biofilm kill mix inactive and ROMK hit retest 0.06.
`Cc1ccc(-c2cc(C(=O)Nc3ccc(S(=O)(=O)Nc4cc(C)on4)cc3)c3ccccc3n2)c(C)c1` gave ROMK mod inactive.
Screening COC(/C=C/Nc1ccc(Br)cc1)=C(C#N)C#N returned ROMK mod inactive.
